Reference: PubChem BioAssay AID504823 (Southern Research Specialized Biocontainment Screening …, 2011)

Tested on: HEp-2 RSV Long CPE inhibition, luminescence viability
Assay: inhibition of RSV cytopathic effect in HEp-2, dose response, cell-based, RSV Long, synthesized compounds, set 9 (AID 504823)
Outline: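 Material – RSV Long-infected HEp-2 cells · Probe or stimulus – RSV Long, MOI 0.45 · Compound dosing – 0.5% DMSO final · Times – 6 days, 37 °C · Measured by – luminescent CPE readout · Evaluation – % CPE inhibition scaled to cell-only and virus-only wells, IC50 by 4-parameter fit · Benchmarks – cell-only and virus control wells · Repeats – triplicate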

| SMILES | IC50 [nM] |
| --- | --- |
| COCCCNC(=O)c1ccc(Cn2c(=O)c3ccccc3n(Cc3ccc([N+](=O)[O-])cc3)c2=O)cc1 | < 1200 |
| COCCCNC(=O)c1ccc(Cn2c(=O)c3ccccc3n(Cc3ccc4nonc4c3)c2=O)cc1 | 5600 |
| COCCCNC(=O)c1ccc(Cn2c(=O)c3ccccc3n(Cc3ccc(C)c(C(F)(F)F)c3)c2=O)cc1 | < 1200 |
| COCCCNC(=O)c1ccc(Cn2c(=O)c3ccccc3n(Cc3ccc(Cl)cc3)c2=O)cc1 | < 1200 |
| COc1ccccc1CNC(=O)C1CCN(S(=O)(=O)c2cccc3nonc23)CC1 | 2900 |
| COCCCNC(=O)c1ccc(Cn2c(=O)c3ccccc3n(Cc3ccc(C(F)(F)F)cc3)c2=O)cc1 | < 1200 |
| COCCCNC(=O)c1ccc(Cn2c(=O)c3ccccc3n(Cc3ccc(OC)cc3)c2=O)cc1 | 2400 |
| Cc1ccc(C)c(NC(=O)[C@@H]2CCCN2S(=O)(=O)c2cccc3cccnc23)c1 | 3200 |
| COCCCNC(=O)c1ccc(Cn2c(=O)c3ccccc3n(Cc3ccc(Br)cc3)c2=O)cc1 | < 1200 |
